Results published in PubChem BioAssay.
Calls of active or inactive are those of the source.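 How the source made its calls, unless noted: active means viability loss from added drug above about 55%, and viability with drug at most 40%, in both replicates (limit read from the data, passing the limit was not always enough); inconclusive means both conditions met in only one replicate; inactive means neither replicate meets both conditions.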

What was measured:
[1] = reducers of endogenous Her2 protein level, primary screen, SKBR3 breast tumor cells, AlphaScreen, ATP viability (AID 461;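 active means Her2 level under about 52% in both replicate screens, with viability over 70% of control, limit read from the data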;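 on Her2 level: lower value means less Her2 protein in the cells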;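 on viability: percent of carrier control wells set as 100% viability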); conditions: 18-24 h, measured here: SKBR3 viability, ATP luminescence, at 10 µM
[2] = biological target: Receptor tyrosine-protein kinase erbB-2 (Homo sapiens) (UniProt P04626); test: as above; conditions: 18-24 h, at 10 µM, stronger effect = lower value
Sequence of Receptor tyrosine-protein kinase erbB-2 (Homo sapiens) (P04626 whole entry, looked up): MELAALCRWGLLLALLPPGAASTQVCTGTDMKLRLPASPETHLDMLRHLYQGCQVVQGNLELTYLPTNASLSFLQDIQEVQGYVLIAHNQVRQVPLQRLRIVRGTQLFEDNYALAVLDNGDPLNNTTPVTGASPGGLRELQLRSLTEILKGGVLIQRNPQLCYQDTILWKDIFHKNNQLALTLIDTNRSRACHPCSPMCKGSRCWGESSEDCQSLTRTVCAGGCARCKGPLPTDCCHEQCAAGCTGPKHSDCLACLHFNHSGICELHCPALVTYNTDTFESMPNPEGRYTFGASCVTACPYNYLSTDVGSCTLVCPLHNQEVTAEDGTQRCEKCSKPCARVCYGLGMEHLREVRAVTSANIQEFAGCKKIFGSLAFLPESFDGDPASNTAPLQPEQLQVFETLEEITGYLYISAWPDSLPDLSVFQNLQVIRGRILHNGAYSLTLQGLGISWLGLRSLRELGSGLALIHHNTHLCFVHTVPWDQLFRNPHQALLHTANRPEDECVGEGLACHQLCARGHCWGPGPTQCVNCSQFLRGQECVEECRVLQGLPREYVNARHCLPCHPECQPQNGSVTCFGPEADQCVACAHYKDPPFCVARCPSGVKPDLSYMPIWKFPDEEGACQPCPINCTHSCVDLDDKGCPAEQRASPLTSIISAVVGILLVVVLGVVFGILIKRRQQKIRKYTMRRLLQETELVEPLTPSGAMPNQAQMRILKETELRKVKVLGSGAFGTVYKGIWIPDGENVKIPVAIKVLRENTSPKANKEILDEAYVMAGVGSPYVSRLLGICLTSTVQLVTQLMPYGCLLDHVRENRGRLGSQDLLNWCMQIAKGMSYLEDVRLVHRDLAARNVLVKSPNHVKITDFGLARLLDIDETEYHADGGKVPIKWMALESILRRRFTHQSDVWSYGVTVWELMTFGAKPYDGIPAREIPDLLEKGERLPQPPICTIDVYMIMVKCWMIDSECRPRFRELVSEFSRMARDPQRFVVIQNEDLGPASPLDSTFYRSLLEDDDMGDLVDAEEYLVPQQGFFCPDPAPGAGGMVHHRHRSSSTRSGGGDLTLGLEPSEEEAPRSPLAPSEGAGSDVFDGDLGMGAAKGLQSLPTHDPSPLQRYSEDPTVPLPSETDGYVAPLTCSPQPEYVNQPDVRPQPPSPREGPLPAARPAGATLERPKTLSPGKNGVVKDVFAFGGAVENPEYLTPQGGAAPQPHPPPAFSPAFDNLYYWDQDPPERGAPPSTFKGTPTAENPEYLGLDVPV

[3] = SK-BR-3 cell growth inhibitors, pilot screen, 24 h, human (AID 572;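 active means viability at or below 10% of carrier control in both of two separate runs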;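 further: compound exposure lasted between 18 and 24 h rather than exactly 24 h; 100% = carrier-treated control wells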); conditions: SK-BR-3 viability, CellTiter-Glo luminescence, at 10 µM, stronger effect = lower value
[4] = HUVEC growth inhibition – cell-based, human, primary screen (AID 575;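 active means viability at or below 30% in both replicate assays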;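 further: 100% = median of untreated cell wells with 0.1% DMSO on each plate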); conditions: HUVEC proliferation, CellTiter-Glo luminescence, 72 h; at 10 µM; stronger effect = lower value
Summary of the method: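 Test system – primary HUVEC, no more than 12 passages · Dosing – one dose, 10 µM final, 0.1% DMSO · Times – 72 h treatment at 37 °C · Measured by – ATP-based CellTiter-Glo luminescent read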

[5] = growth inhibitors of H69AR lung tumor, primary screen, human, duplicate replicates (AID 580;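 active means viability at or under a set limit in both replicates, limit being median viability minus 3 SD, cut at about 48% in these data, passing the limit was not always enough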;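 further: 100% = mean luminescence of untreated wells and 0% = no signal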); conditions: H69AR lung tumor cells viability, ATP luminescence, 72 h; at 10 µM; stronger effect = lower value
[6] = reversal of MRP1-mediated doxorubicin resistance, pilot screen, H69AR cells, doxorubicin co-treatment (AID 601); conditions: CellTiter-Glo, 72 h, at 10 µM; for differential viability (reversal): stronger effect = higher value
[7] = 384-well plate pilot, post-Golgi transport modulator project, inhibition of yeast transport mutant growth (AID 636; in the data active means inhibition above about 31%); conditions: absorbance 615 nm, about 18 h, stronger effect = higher value
[8] = growth suppression of yeast trafficking mutant, preliminary HTS, modulators of trafficking downstream of Golgi apparatus project, 1536-format plate, OD 615 nm (AID 637; in the data active means inhibition above about 30%); conditions: yeast transport mutant growth, absorbance 615 nm, 18 h; stronger effect = higher value
[9] = H69AR cells + 2 uM doxorubicin, measured here: viability with 2 uM doxorubicin, stronger effect = lower value
[10] = H69AR cells, compound alone cytotoxicity

| SMILES | viability [1] [%] | Her2 level [2] | viability [3] | viability [4] | viability [5] | differential viability (reversal) ([6]; H69AR cells + 2 uM doxorubicin) | viability [6, 9] [%] | viability [6, 10] [%] | inhibition [7] | inhibition [8] |
| --- | --- | --- | --- | --- | --- | --- | --- | --- | --- | --- |
| Cc1ccc2[nH]c(=O)c(CN(Cc3ccc4c(c3)OCO4)Cc3nnnn3Cc3ccco3)cc2c1 | 102 | 93% (inactive) | 102% (inactive) | 106% (inactive) | 88.9% (inactive) | -3.68% (inactive) | 92.6 | 88.9 | -2.99% (inactive) | -3.49% (inactive) |
| O=C(O)c1c(Cl)c(Cl)c(Cl)c(Cl)c1C(=O)N1CCOCC1 | 109 | 90% (inactive) | 109% (inactive) | 106% (inactive) | 95.7% (inactive) | 2.91% (inactive) | 92.8 | 95.7 | -5.97% (inactive) | 0.16% (inactive) |
| CCn1c(=O)c(C(=O)Nc2cccnc2)c(O)c2ccccc21 | 103 | 84.5% (inactive) | 103% (inactive) | 113% (inactive) | 67.7% (inactive) | -24.2% (inactive) | 91.9 | 67.7 | -0.93% (inactive) | 100% (active) |
| Cc1c(C(=O)NCc2ccccc2)oc2c1C(=O)CCC2 | 72 | 93.5% (inactive) | 72% (inactive) | 75.2% (inactive) | 99.2% (inactive) | 15.6% (inactive) | 83.6 | 99.2 | -4.87% (inactive) | 5.67% (inactive) |
| CC(C)(C)c1ccccc1NC(=O)c1cccnc1 | 91.5 | 93.5% (inactive) | 91.5% (inactive) | 88.7% (inactive) | 96.6% (inactive) | 7.78% (inactive) | 88.8 | 96.6 | -4.67% (inactive) | 0.32% (inactive) |
| O=C(Oc1ccc2c(c1)CCC2)N1CCOCC1 | 90 | 144% (inactive) | 90% (inactive) | 99.9% (inactive) | 95.6% (inactive) | 6.64% (inactive) | 88.9 | 95.6 | 4.87% (inactive) | -5% (inactive) |
| CN1CCCN(CC(O)COCc2cccs2)CC1 (stereo not given) | 89.5 | 84% (inactive) | 89.5% (inactive) | 87.3% (inactive) | 111% (inactive) | 14.2% (inactive) | 96.6 | 111 | -5.54% (inactive) | -1.8% (inactive) |
| CCN1C(=O)c2cccc3c(NC(=O)c4ccc5c(c4)OCCO5)ccc1c23 | 108 | 89% (inactive) | 108% (inactive) | 55.5% (inactive) | 52.2% (inactive) | -20.3% (inactive) | 72.5 | 52.2 | -4.81% (inactive) | 0.63% (inactive) |
| CSc1ccccc1N=CC1=C(O)CC(C)(C)CC1=O | 118 | 96% (inactive) | 118% (inactive) | 67.1% (inactive) | 89.2% (inactive) | -0.87% (inactive) | 90.1 | 89.2 | -4.94% (inactive) | -3.28% (inactive) |
| Cc1cc(C)c2[nH]c(=O)c(C(c3nnnn3Cc3ccc4c(c3)OCO4)N3CCC(C)CC3)cc2c1 (stereo not given) | 90 | 106% (inactive) | 90% (inactive) | 84.4% (inactive) | 86.7% (inactive) | -6.47% (inactive) | 93.1 | 86.7 | -4.67% (inactive) | -6.83% (inactive) |
| COc1cccc(OCc2nc3ccccc3[nH]2)c1 | 86.5 | 110% (inactive) | 86.5% (inactive) | 101% (inactive) | 95.8% (inactive) | 7.5% (inactive) | 88.3 | 95.8 | -0.51% (inactive) | -5% (inactive) |
| Cc1ccccc1C(=O)Nc1c(C(=O)N2CCCC2)cnn1-c1ccccc1 | 112 | 79% (inactive) | 112% (inactive) | 106% (inactive) | 91.9% (inactive) | 9.86% (inactive) | 82 | 91.9 | -7.7% (inactive) | -0.63% (inactive) |
| CC(C)CNS(=O)(=O)c1ccc(CCC(=O)N2CCOCC2)cc1 | 87.5 | 94% (inactive) | 87.5% (inactive) | 95% (inactive) | 91.3% (inactive) | -3.29% (inactive) | 94.6 | 91.3 | -4.73% (inactive) | -4.59% (inactive) |
| O=C(COC(=O)C1CCN(S(=O)(=O)c2cccs2)CC1)c1cc2ccccc2o1 | 104 | 83% (inactive) | 104% (inactive) | 91.9% (inactive) | 96.2% (inactive) | 2.38% (inactive) | 93.8 | 96.2 | -2.19% (inactive) | -0.63% (inactive) |
| OCCNCC(O)Cn1ccc2ccccc21 (stereo not given) | 118 | 94.5% (inactive) | 118% (inactive) | 107% (inactive) | 88.6% (inactive) | 0.01% (inactive) | 88.6 | 88.6 | -3.77% (inactive) | -0.16% (inactive) |
| O=C(CSc1nc2ccccc2s1)N1CCN(C(=O)c2ccco2)CC1 | 86.5 | 97% (inactive) | 86.5% (inactive) | 79.8% (inactive) | 104% (inactive) | 9.76% (inactive) | 94.6 | 104 | -3.82% (inactive) | -5.17% (inactive) |
| Cc1cc(C(=O)N2CCN(c3ncccn3)CC2)cs1 | 90 | 94.5% (inactive) | 90% (inactive) | 104% (inactive) | 102% (inactive) | 11.2% (inactive) | 90.8 | 102 | -5.87% (inactive) | -1.15% (inactive) |
| O=C(O)CCc1ccc(-c2ccc(F)cc2)n1CC(=O)O | 94.5 | 87% (inactive) | 94.5% (inactive) | 106% (inactive) | 98% (inactive) | 10.8% (inactive) | 87.2 | 98 | -7.12% (inactive) | -1.43% (inactive) |
| Nn1c(SCC(=O)Nc2ccc(F)cc2)nnc1-c1cccnc1 | 90.5 | 81% (inactive) | 90.5% (inactive) | 95.1% (inactive) | 103% (inactive) | 7.72% (inactive) | 95.5 | 103 | -0.26% (inactive) | -3.67% (inactive) |
| Cn1c(CNc2nc(-c3ccccc3)cs2)nnc1SCC(=O)N1CCc2ccccc21 | 96.5 | 97.5% (inactive) | 96.5% (inactive) | 81.8% (inactive) | 93.3% (inactive) | 9.91% (inactive) | 83.4 | 93.3 | -1.62% (inactive) | 7.14% (inactive) |
| CN(C)S(=O)(=O)N1CCN(C(=O)N(c2ccccc2)c2ccccc2)CC1 | 81.5 | 154% (inactive) | 81.5% (inactive) | 99.4% (inactive) | 97.5% (inactive) | -4.56% (inactive) | 102 | 97.5 | 1.28% (inactive) | 12.7% (inactive) |
| c1cncc(-c2nnc(-c3ccco3)o2)c1 | 106 | 114% (inactive) | 106% (inactive) | 86.3% (inactive) | 105% (inactive) | 16% (inactive) | 89 | 105 | -4.93% (inactive) | -7.58% (inactive) |
| Cc1ccc(NC(=O)C2CC=CCC2C(=O)N2CCCCC2)cc1 (stereo not given) | 71 | 76.5% (inactive) | 71% (inactive) | 95.7% (inactive) | 95.7% (inactive) | 12.5% (inactive) | 83.2 | 95.7 | -5.54% (inactive) | -1.31% (inactive) |
| COc1ccc(NCc2nnc(SCC(=O)Nc3cc(C)cc(C)c3)o2)cc1 | 112 | 90.5% (inactive) | 112% (inactive) | 70% (inactive) | 81.9% (inactive) | -3.66% (inactive) | 85.6 | 81.9 | -6.53% (inactive) | -1.64% (inactive) |
| CCc1ccc2nc(NC(=O)CSCc3c(C)noc3C)sc2c1 | 88.5 | 110% (inactive) | 88.5% (inactive) | 52.5% (inactive) | 87.2% (inactive) | -10.5% (inactive) | 97.6 | 87.2 | -0.67% (inactive) | -7.54% (inactive) |
| CCOC(=O)c1[nH]c2ccc(C)cc2c1N=C(C)N(C)C | 100 | 89% (inactive) | 100% (inactive) | 96.5% (inactive) | 97.7% (inactive) | 6.32% (inactive) | 91.4 | 97.7 | -0.66% (inactive) | -5.32% (inactive) |
| COc1cc(-c2nc(-c3cccc(C(F)(F)F)c3)no2)cc(OC)c1OC | 102 | 99.5% (inactive) | 102% (inactive) | 94.4% (inactive) | 93.4% (inactive) | 10.7% (inactive) | 82.6 | 93.4 | -1.87% (inactive) | -2.58% (inactive) |
| O=C(CSc1nc(O)c(Cc2ccccc2)c(=O)[nH]1)Nc1ccccc1 | 103 | 97% (inactive) | 103% (inactive) | 106% (inactive) | 86.2% (inactive) | 0.23% (inactive) | 85.9 | 86.2 | -2.08% (inactive) | -2.33% (inactive) |
